Consider 12 molecules from ChEMBL document CHEMBL4680346, “Novel arylcarbamate-N-acylhydrazones derivatives as promising BuChE inhibitors: Design, synthesis, molecular modeling and biological evaluation” (Bioorg Med Chem, 2021).

One may read the IC50 as the concentration that inhibits the measured activity by half. Read a high IC50 as lower potency. For orientation: inhibition means the share of the control response that was lost under treatment. A word on the Ki: it is the dissociation constant of the complex between target and ligand, obtained from inhibition or displacement.

Structures are written as SMILES.

The target in one test is T1, Cholinesterase (Equus caballus, UniProt P81908). As to the kind of experiment: Inhibition of equine serum BuChE using butyrylthiocholine chloride as substrate preincubated for 15 mins followed by substrate addition and measured after 4 mins by Ellman's method. The format is cell-free.
T1 sequence (P81908 whole entry): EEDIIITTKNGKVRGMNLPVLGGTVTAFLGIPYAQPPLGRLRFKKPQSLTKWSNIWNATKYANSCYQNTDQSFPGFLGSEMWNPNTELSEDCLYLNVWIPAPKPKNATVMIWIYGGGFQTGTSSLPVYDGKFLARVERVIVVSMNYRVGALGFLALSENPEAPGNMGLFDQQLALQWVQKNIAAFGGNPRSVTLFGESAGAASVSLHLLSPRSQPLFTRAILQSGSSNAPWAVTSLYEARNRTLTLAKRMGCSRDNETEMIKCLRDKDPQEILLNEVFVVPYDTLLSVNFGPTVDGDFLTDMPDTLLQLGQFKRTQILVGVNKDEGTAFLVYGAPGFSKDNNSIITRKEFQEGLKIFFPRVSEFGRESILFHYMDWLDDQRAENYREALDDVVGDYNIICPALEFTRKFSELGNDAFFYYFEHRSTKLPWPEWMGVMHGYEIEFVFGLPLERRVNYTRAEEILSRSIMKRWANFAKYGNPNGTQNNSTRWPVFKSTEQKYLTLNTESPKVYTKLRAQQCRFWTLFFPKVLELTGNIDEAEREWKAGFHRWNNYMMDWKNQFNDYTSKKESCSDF
Settings: not given
As for `COc1cc(C(=O)N/N=C/c2ccc(OC(=O)N(C)C)cc2)ccc1O`, the IC50 turned out to be 21.9 µM.

Take `COc1cc(C(=O)N/N=C/c2ccccc2OC(=O)N(C)C)ccc1O`: the 50% inhibitory concentration (IC50) was determined as 0.07 µM.

Consider `COc1ccc(C(=O)N/N=C/c2ccccc2OC(=O)N(C)C)cc1OC`, for which the 50% inhibitory concentration (IC50) was 0.31 µM.

With `COc1cc(/C=N/NC(=O)c2cccc(O)c2)ccc1OC(=O)N(C)C`, the IC50 came out at 7.65 µM.

Consider `CN(C)C(=O)Oc1ccccc1/C=N/NC(=O)c1cccc(O)c1`, for which the IC50 amounted to 0.56 µM.

`CN(C)C(=O)Oc1ccc(/C=N/NC(=O)c2ccc(O)cc2)cc1`: the IC50 was above 100 µM.

Molecule `COc1cc(C(=O)N/N=C/c2ccc(OC(=O)N(C)C)c(OC)c2)ccc1O` showed an IC50 of 9.98 µM.

For `CN(C)C(=O)Oc1ccccc1/C=N/NC(=O)c1ccc(O)cc1`, the IC50 was determined as 0.18 µM.

In turn, `COc1cc(/C=N/NC(=O)c2ccc(O)cc2)ccc1OC(=O)N(C)C` came in with an IC50 of 0.94 µM.

`COc1ccc(C(=O)N/N=C/c2ccc(OC(=O)N(C)C)c(OC)c2)cc1OC` yielded an IC50 of 2.07 µM. Compared with the last molecule, the IC50 is about 2.2-fold higher.

The molecule `COc1ccc(C(=O)N/N=C/c2ccc(OC(=O)N(C)C)cc2)cc1OC` registered an IC50 above 100 µM.

Take `CN(C)C(=O)Oc1ccc(/C=N/NC(=O)c2cccc(O)c2)cc1`: the IC50 came out at 29.3 µM.

In another test the target is Cholinesterase (Equus caballus) (UniProt P81908). As to the kind of experiment: Inhibition of equine serum BuChE at 100 uM using butyrylthiocholine chloride as substrate preincubated for 15 mins followed by substrate addition and measured after 4 mins by Ellman's method. It counts as cell-free.
Sequence of Cholinesterase (Equus caballus) (P81908 whole entry): as above
Settings: not given
On the technique in general: DTNB colorimetry detects thiols as they appear.
Turning to `COc1cc(C(=O)N/N=C/c2ccc(OC(=O)N(C)C)cc2)ccc1O`, the inhibition is 63.9%.

The molecule `COc1cc(C(=O)N/N=C/c2ccccc2OC(=O)N(C)C)ccc1O` came in with an inhibition of 77.8%.

Turning to `COc1ccc(C(=O)N/N=C/c2ccccc2OC(=O)N(C)C)cc1OC`, the inhibition is 74%.

Molecule `COc1cc(/C=N/NC(=O)c2cccc(O)c2)ccc1OC(=O)N(C)C` registered an inhibition of 62.2%.

`CN(C)C(=O)Oc1ccccc1/C=N/NC(=O)c1cccc(O)c1` registered an inhibition of 82%.

Turning to `CN(C)C(=O)Oc1ccc(/C=N/NC(=O)c2ccc(O)cc2)cc1`, the inhibition amounted to 31%.

In turn, `COc1cc(C(=O)N/N=C/c2ccc(OC(=O)N(C)C)c(OC)c2)ccc1O` had an inhibition of 49.7%.

The molecule `CN(C)C(=O)Oc1ccccc1/C=N/NC(=O)c1ccc(O)cc1` returned an inhibition of 80.9%.

For `COc1cc(/C=N/NC(=O)c2ccc(O)cc2)ccc1OC(=O)N(C)C`, the inhibition was 73.4%.

Regarding `COc1ccc(C(=O)N/N=C/c2ccc(OC(=O)N(C)C)c(OC)c2)cc1OC`, the inhibition worked out at 78.5%.

The molecule `COc1ccc(C(=O)N/N=C/c2ccc(OC(=O)N(C)C)cc2)cc1OC` had an inhibition of 37.8%.

With `CN(C)C(=O)Oc1ccc(/C=N/NC(=O)c2cccc(O)c2)cc1`, the inhibition came out at 75.2%.

For a further test, the target named is Acetylcholinesterase (Electrophorus electricus) (UniProt O42275). As to the kind of experiment: Inhibition of Electrophorus electricus AChE at 100 uM using acetylthiocholine iodide as substrate preincubated for 15 mins followed by substrate addition and measured after 4 mins by Ellman's method. The following applies: time 19.0 min.
Sequence of Acetylcholinesterase (Electrophorus electricus) (O42275 24-633 limits assumed): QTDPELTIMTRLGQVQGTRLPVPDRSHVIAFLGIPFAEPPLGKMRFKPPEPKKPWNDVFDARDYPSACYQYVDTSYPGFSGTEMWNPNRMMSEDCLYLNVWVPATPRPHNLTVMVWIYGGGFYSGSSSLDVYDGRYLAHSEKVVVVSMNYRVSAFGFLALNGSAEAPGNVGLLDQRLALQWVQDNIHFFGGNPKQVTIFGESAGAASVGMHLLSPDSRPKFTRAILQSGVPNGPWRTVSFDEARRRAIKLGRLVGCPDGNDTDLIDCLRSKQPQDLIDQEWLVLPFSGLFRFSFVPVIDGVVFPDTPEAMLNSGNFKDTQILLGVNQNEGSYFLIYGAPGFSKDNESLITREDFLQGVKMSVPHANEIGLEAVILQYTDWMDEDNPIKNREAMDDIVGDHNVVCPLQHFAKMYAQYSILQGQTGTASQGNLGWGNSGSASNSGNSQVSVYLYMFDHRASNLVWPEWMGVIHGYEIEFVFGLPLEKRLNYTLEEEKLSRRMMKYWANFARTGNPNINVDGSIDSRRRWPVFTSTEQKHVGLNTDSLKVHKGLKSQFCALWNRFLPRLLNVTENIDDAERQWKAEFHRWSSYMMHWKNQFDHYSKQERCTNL
Molecule `COc1cc(C(=O)N/N=C/c2ccc(OC(=O)N(C)C)cc2)ccc1O` had an inhibition of 20.1%.

The molecule `COc1cc(C(=O)N/N=C/c2ccccc2OC(=O)N(C)C)ccc1O` had an inhibition of 24.9%.

`COc1ccc(C(=O)N/N=C/c2ccccc2OC(=O)N(C)C)cc1OC` registered an inhibition of 21.9%.

With `COc1cc(/C=N/NC(=O)c2cccc(O)c2)ccc1OC(=O)N(C)C`, the inhibition was 19.9%.

Consider `CN(C)C(=O)Oc1ccccc1/C=N/NC(=O)c1cccc(O)c1`, for which the inhibition worked out at 18.2%.

As for `CN(C)C(=O)Oc1ccc(/C=N/NC(=O)c2ccc(O)cc2)cc1`, the inhibition came out at 11.7%.

`COc1cc(C(=O)N/N=C/c2ccc(OC(=O)N(C)C)c(OC)c2)ccc1O`: the inhibition was determined as 29.2%.

`CN(C)C(=O)Oc1ccccc1/C=N/NC(=O)c1ccc(O)cc1` registered an inhibition of 11.1%.

In turn, `COc1cc(/C=N/NC(=O)c2ccc(O)cc2)ccc1OC(=O)N(C)C` showed an inhibition of 23.6%.

`COc1ccc(C(=O)N/N=C/c2ccc(OC(=O)N(C)C)c(OC)c2)cc1OC` returned an inhibition of 24.7%.

`COc1ccc(C(=O)N/N=C/c2ccc(OC(=O)N(C)C)cc2)cc1OC`: the inhibition is 28.3%.

As for `CN(C)C(=O)Oc1ccc(/C=N/NC(=O)c2cccc(O)c2)cc1`, the inhibition is 9.65%.

In the next test the target is Acetylcholinesterase (Electrophorus electricus, UniProt O42275). In words: Inhibition of Electrophorus electricus AChE using acetylthiocholine iodide as substrate preincubated for 15 mins followed by substrate addition and measured after 4 mins by Ellman's method.
Sequence of Acetylcholinesterase (O42275 whole entry): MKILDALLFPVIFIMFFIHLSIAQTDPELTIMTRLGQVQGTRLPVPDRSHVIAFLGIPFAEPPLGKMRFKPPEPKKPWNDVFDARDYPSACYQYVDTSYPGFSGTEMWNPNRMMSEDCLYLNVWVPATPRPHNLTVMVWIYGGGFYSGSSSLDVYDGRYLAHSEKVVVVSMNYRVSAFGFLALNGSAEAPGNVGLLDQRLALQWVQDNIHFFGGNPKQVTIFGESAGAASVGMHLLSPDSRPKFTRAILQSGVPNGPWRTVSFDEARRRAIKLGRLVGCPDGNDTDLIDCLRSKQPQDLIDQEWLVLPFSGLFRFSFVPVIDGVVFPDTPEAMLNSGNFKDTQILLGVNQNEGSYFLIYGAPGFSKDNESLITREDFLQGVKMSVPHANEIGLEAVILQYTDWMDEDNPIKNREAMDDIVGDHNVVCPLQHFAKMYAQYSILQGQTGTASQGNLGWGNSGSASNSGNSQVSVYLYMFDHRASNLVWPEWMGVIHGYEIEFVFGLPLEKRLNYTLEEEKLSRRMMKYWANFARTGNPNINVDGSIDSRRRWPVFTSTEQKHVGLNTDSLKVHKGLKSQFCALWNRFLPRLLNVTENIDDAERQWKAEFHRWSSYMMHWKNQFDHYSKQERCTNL
Settings: not given
`COc1cc(C(=O)N/N=C/c2ccc(OC(=O)N(C)C)cc2)ccc1O` had an IC50 above 100 µM.

For the molecule `COc1cc(C(=O)N/N=C/c2ccccc2OC(=O)N(C)C)ccc1O`, the IC50 is above 100 µM.

Regarding `COc1ccc(C(=O)N/N=C/c2ccccc2OC(=O)N(C)C)cc1OC`, the half-maximal inhibitory concentration (IC50) is above 100 µM.

Consider `COc1cc(/C=N/NC(=O)c2cccc(O)c2)ccc1OC(=O)N(C)C`, for which the IC50 was above 100 µM.

`CN(C)C(=O)Oc1ccccc1/C=N/NC(=O)c1cccc(O)c1`: the IC50 was above 100 µM.

In the case of `CN(C)C(=O)Oc1ccc(/C=N/NC(=O)c2ccc(O)cc2)cc1`, the IC50 was above 100 µM.

As to `COc1cc(C(=O)N/N=C/c2ccc(OC(=O)N(C)C)c(OC)c2)ccc1O`, the IC50 was above 100 µM.

In the case of `CN(C)C(=O)Oc1ccccc1/C=N/NC(=O)c1ccc(O)cc1`, the IC50 was above 100 µM.

As for `COc1cc(/C=N/NC(=O)c2ccc(O)cc2)ccc1OC(=O)N(C)C`, the IC50 is above 100 µM.

The molecule `COc1ccc(C(=O)N/N=C/c2ccc(OC(=O)N(C)C)c(OC)c2)cc1OC` displayed an IC50 above 100 µM.

`COc1ccc(C(=O)N/N=C/c2ccc(OC(=O)N(C)C)cc2)cc1OC` showed an IC50 above 100 µM.

Take `CN(C)C(=O)Oc1ccc(/C=N/NC(=O)c2cccc(O)c2)cc1`: the IC50 was above 100 µM.

The target in a further test is Cholinesterase (Equus caballus) (UniProt P81908). In words: Inhibition of equine serum BuChE at 10 uM using butyrylthiocholine chloride as substrate preincubated for 15 mins followed by substrate addition and measured after 4 mins by Ellman's method. It counts as cell-free. The following applies: time 19.0 min.
`COc1cc(C(=O)N/N=C/c2ccc(OC(=O)N(C)C)cc2)ccc1O` gave an inhibition of 44.6%.

With `COc1cc(C(=O)N/N=C/c2ccccc2OC(=O)N(C)C)ccc1O`, the inhibition worked out at 73%.

The molecule `COc1ccc(C(=O)N/N=C/c2ccccc2OC(=O)N(C)C)cc1OC` registered an inhibition of 62.1%.

`COc1cc(/C=N/NC(=O)c2cccc(O)c2)ccc1OC(=O)N(C)C` gave an inhibition of 50.1%.

As for `CN(C)C(=O)Oc1ccccc1/C=N/NC(=O)c1cccc(O)c1`, the inhibition was determined as 74.9%.

For the molecule `CN(C)C(=O)Oc1ccc(/C=N/NC(=O)c2ccc(O)cc2)cc1`, the inhibition stood at 10.4%.

In turn, `COc1cc(C(=O)N/N=C/c2ccc(OC(=O)N(C)C)c(OC)c2)ccc1O` displayed an inhibition of 57.3%.

With `CN(C)C(=O)Oc1ccccc1/C=N/NC(=O)c1ccc(O)cc1`, the inhibition was 76.4%.

The molecule `COc1cc(/C=N/NC(=O)c2ccc(O)cc2)ccc1OC(=O)N(C)C` displayed an inhibition of 68.4%.

In the case of `COc1ccc(C(=O)N/N=C/c2ccc(OC(=O)N(C)C)c(OC)c2)cc1OC`, the inhibition amounted to 74.8%.

Take `COc1ccc(C(=O)N/N=C/c2ccc(OC(=O)N(C)C)cc2)cc1OC`: the inhibition stood at 11.4%.

In turn, `CN(C)C(=O)Oc1ccc(/C=N/NC(=O)c2cccc(O)c2)cc1` registered an inhibition of 42.1%.

In another test the target is T1, Cholinesterase. As to the kind of experiment: Non-Competitive inhibition of equine serum BuChE using varying concentrations of butyrylthiocholine iodide as substrate by Lineweaver-burk plot analysis. It counts as cell-free.
Settings: not given
In a few lines: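 Equine serum BuChE kinetics by the Ellman read-out with butyrylthiocholine at 0.025–2.0 mM. Run without inhibitor and with inhibitor at 0.5 and 1.0 µM. Reciprocal initial rate was plotted against reciprocal substrate concentration (Lineweaver-Burk) to assign the inhibition mode.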
For the molecule `COc1cc(C(=O)N/N=C/c2ccccc2OC(=O)N(C)C)ccc1O`, the Ki was determined as 97 µM. In other words, the double-digit micromolar range.
